# OX1R antag-1 – blocks the human orexin 1 receptor | O43613 | OX1R-expressing cells, FRET antagonist read-out | inhibition, % at 6.6 µM | 330,000 compounds, 1.8% hits; in the data active means inhibition mostly above about 38%, no sharp cut-off; inactive means mostly below about 40%
# TAAR1 antagonist – antagonists of human TAAR1; Q96RJ0; CHO RD-HGA16 TAAR1, Fluo-8 calcium fluorescence, antagonist; inhibition, % at 3 µM; 360,000 compounds, 1.5% hits;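 active means inhibition above a per-plate cutoff, the mean inhibition of test compounds on that plate plus 3 SD, cut at about 49% in these data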
# Target sequence (Q96RJ0 whole entry, looked up): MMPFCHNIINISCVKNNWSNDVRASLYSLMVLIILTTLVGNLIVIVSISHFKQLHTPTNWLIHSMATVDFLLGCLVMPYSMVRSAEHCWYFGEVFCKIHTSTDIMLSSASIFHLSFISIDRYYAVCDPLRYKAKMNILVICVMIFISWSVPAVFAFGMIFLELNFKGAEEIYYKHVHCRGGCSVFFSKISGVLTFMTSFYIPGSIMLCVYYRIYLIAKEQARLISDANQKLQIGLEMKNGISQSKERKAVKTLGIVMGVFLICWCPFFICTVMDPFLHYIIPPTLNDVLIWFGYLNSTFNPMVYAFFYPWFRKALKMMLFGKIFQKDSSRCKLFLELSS
#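 Assay system: RD-HGA16 CHO cells with stable hTAAR1 and Gα16 / Reagent: EC80 β-phenethylamine stimulus / Doses: 3 µM, single point / Timing: dye loading 75 min at 37 °C, then 30 min room temperature / Measured by: Fluo-8 intracellular calcium dye fluorescence, real-time kinetic reads / Controls: vehicle wells and EC80 agonist wells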
# CHO parental Ca – counter-screen for OX1R antagonists: effect in parental CHO cells; parental CHO-K1, ATP-induced calcium, Fluo-8 fluorescence; 330,000 compounds, 0.63% hits; inhibition, % at 5.6 µM; AID 463079;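 active means inhibition above that plate's mean sample inhibition plus 3 SD, cut at about 26% in these data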
#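 material = parental CHO cells | also added = ATP as calcium-mobilizing challenge | dosing = single point at 5.6 µM | detection = intracellular calcium via Fluo-8 no-wash fluorescent dye | read-out = % inhibition | benchmarks = low control ATP plus DMSO, high control DMSO only | repeats = one well per compound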
# OX1R antag-2 – blocks the human orexin 1 receptor; O43613; CHO/OX1R cells, Fluo-8 calcium fluorescence, orexin A; inhibition, % at 5 µM; 330,000 compounds, 0.43% hits; AID 434989;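 active means inhibition above its plate's threshold, mean inhibition of all tested compounds on the plate plus 3 SD, cut at about 37% in these data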
# GPR7 antagonist – human neuropeptides B/W receptor 1 antagonism; GPR7-expressing cells, fluorescence antagonist assay; 290,000 compounds, 1.1% hits; P48145; inhibition, % at 4.4 µM; in the data active means inhibition above about 16%, passing the limit was not always enough;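 further: cells stimulated with the agonist NPW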
# Target sequence (P48145 whole entry, looked up): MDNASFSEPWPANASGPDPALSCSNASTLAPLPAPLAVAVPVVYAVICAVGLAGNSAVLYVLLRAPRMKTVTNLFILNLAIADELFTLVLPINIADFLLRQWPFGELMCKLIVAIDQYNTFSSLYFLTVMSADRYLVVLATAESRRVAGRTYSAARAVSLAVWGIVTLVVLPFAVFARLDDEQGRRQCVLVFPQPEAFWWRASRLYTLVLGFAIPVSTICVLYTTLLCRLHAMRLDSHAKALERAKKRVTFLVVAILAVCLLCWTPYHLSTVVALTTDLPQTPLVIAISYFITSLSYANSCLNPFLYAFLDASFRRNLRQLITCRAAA
# TAAR1 ag – human TAAR1 agonism. Q96RJ0. CHO RD-HGA16 TAAR1, Fluo-8 calcium fluorescence; vehicle wells 0%, saturating PEA agonist 100%. activation, % at 3 µM. 360,000 compounds, 0.99% hits. AID 624467;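 active means activation above the mean activation of all test compounds in the run plus 3 SD, cut at about 38% in these data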
#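 Test system: RD-HGA16 (CHO) cells co-expressing Gα16 and hTAAR1 | Doses: Single dose, 3 µM | Schedule: 17-24 h seeding, 75 min 37 °C dye, 30 min RT | Evaluation: % activation from peak over basal fluorescence ratio, DMSO-to-PEA scaled | Technique: Kinetic Fluo-8 calcium fluorescence | Benchmarks: Low control DMSO, high control PEA (EC100)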
# OX1R HTRF conf – OX1R (human) antagonism, HTRF confirmed; shares compounds with OX1R antag-1; OX1R-expressing cells, HTRF antagonist assay; inhibition, % at 6.6 µM; 1,800 compounds, 49% hits; in the data active means inhibition above about 55%;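 further: CHO cells expressing OX1R stimulated with orexin A at about EC80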
# CHO-K1 HTRF – counter-screen: parental CHO-K1 HTRF response | 1,800 compounds, 48% hits | inhibition, % at 6.6 µM | AID 493232 | parental CHO-K1 cells, HTRF counterscreen | shares compounds with OX1R antag-1; in the data active means inhibition above about 17%
# A number is an active result; n = inactive; x = not tested or not shown; + = active, no number; ! = not active in a repeat. Rows were chosen to be rich in hits. Some 4.6% of all compounds tested hit in one or more screens of this group.
SMILES,OX1R antag-1,TAAR1 antagonist,CHO parental Ca,OX1R antag-2,GPR7 antagonist,TAAR1 ag,OX1R HTRF conf,CHO-K1 HTRF
O=C(NCc1cccnc1)c1ccc(Cl)cc1[N+](=O)[O-],77.1,n,n,n,n,n,n,32.8
COc1ccc(S(=O)(=O)N(C)C[C@@H]2OCc3cn(nn3)CCCC(=O)N([C@@H](C)CO)C[C@H]2C)cc1,x,n,x,x,x,n,x,x
NC(=O)c1cccc2cc3ccccc3cc12,77,n,n,n,n,n,n,n
COc1cc2c(=O)n(CCC(=O)NCC3CCCO3)c(=O)n(CC(=O)c3ccc(Cl)cc3)c2cc1OC (centres undefined),93,n,n,n,n,n,n,n
Cc1ccnc(NS(=O)(=O)c2ccc(NC(=O)c3ccc(Cl)cc3[N+](=O)[O-])cc2)n1,x,n,x,x,n,n,x,x
C=CCn1c(=N)c(C(=O)NCCCOC)cc2c(=O)n3ccccc3nc21,137,n,n,n,n,n,56,83
O=C1CCCC(O)=C1N=Nc1ccc(C(=O)O)cc1,86,n,n,n,n,n,72,64
Nc1c(Cl)ncnc1N/N=C/c1cccnc1,84,n,n,n,n,n,n,31
c1ccc2c(c1)oc1c(N3CCOCC3)ncnc12,n,n,n,n,n,n,x,x
COc1ncnc2c1ncn2CCCNCc1ccccc1,x,n,x,x,x,n,x,x
O=C(Nc1ccccc1)Nc1nc(-c2ccc(Cl)cc2)cs1,n,n,n,n,n,n,x,x
O=C(O)CCCC(=O)N1CC(=O)Nc2ccccc21,n,n,n,n,n,n,x,x
ON=C(c1ccccc1)c1ccc2c3c(cccc13)CC2,x,n,x,x,x,n,x,x
CC1CC(=O)NN=C1c1ccc(N)c([N+](=O)[O-])c1 (centres undefined),83,n,n,n,n,n,n,29
COC(=O)c1cc(=O)c2c(C)nc(C(Cl)(Cl)Cl)nc2[nH]1,79.0,n,n,n,n,n,n,n
COc1cccc(OC)c1OCC(=O)Nc1ccc(S(=O)(=O)N2CCCC2)cc1,n,n,n,n,x,n,x,x
Cc1ccc2c(ccn3cc4c(c(=O)n(C)c(=O)n4C)c23)c1,86,n,n,n,n,n,88,n
COc1cc(-c2cc(C(=O)NCCc3ccc(S(N)(=O)=O)cc3)c3ccccc3n2)cc(OC)c1OC,n,n,n,n,n,n,x,x
COc1cc(-c2nc3ccc(C)cn3c2NCc2ccccc2)ccc1-c1cccc(Cl)c1,n,n,n,n,x,n,x,x
N#CC(=C=[N-])c1nc2ccccc2nc1-[n+]1ccccc1,98,n,n,n,n,n,64!,79
NC(=O)c1ccc(Nc2ccc([N+](=O)[O-])cc2[N+](=O)[O-])cc1,107.1,n,n,n,n,n,n,54.3
COCCNC(=O)c1ccc2c(c1)S(=O)(=O)c1ccccc1C2=O,86,n,n,n,x,n,n,84
O=C(NC(=S)NNC(=O)c1ccccc1O)c1cccs1,n,n,n,n,n,n,x,x
O=c1cc(/C=C/c2c(F)cccc2Cl)[nH]c2ccccc12,90.1,n,n,n,n,n,90.0,n
COc1cccc2oc3cc(C#Cc4ccccn4)ccc3c(=O)c12,79,n,n,n,n,n,64,n
SMILES,OX1R antag-1,TAAR1 antagonist,CHO parental Ca,OX1R antag-2,GPR7 antagonist,TAAR1 ag,OX1R HTRF conf,CHO-K1 HTRF
COCCn1c(=N)c(C(=O)NCCc2ccc(OC)cc2)cc2c(=O)n3cccc(C)c3nc21,n,n,n,n,n,n,x,x
COc1ccc(CN2C(=O)C(C)Nc3ncnc(N4CCN(c5ccccn5)CC4)c32)cc1 (centres undefined),n,n,n,n,x,n,x,x
Cc1sc2nc3n(c(=O)c2c1C)CCCCC3,n,n,n,n,n,n,x,x
NS(=O)(=O)c1cccc(NC(=O)c2cccs2)c1,n,n,n,n,n,n,x,x
CNC(=O)c1cc2c(=O)n3cc(C)ccc3nc2n(C(C)C)c1=N,145,n,n,n,n,n,n,71
O=C1N=c2ccccc2=C1c1sc(=S)n(CC2CCCO2)c1O (centres undefined),n,n,n,n,n,n,x,x
Cc1cccnc1NC(=O)c1ccc([N+](=O)[O-])o1,116.2,n,n,n,n,n,n,57.5
Cc1ccc(/C=C2\C(=O)ON=C2c2ccccc2)o1,n,n,n,n,n,n,x,x
CC(=O)c1c(O)cc(O)cc1CC(=O)O,n,n,n,n,n,n,x,x
CCOC(=O)c1cc2c(=O)n3ccccc3nc2n(CCCOC)c1=NC(=O)c1ccncc1,85,n,n,n,n,n,n,33
Cc1ccccc1C(=O)N[C@@H](Cc1cccnc1)C(=O)N1CCC[C@H]1C(=O)NC1CCCC1,x,n,x,x,x,n,x,x
Cc1ccc(NC(=O)CSc2ncccn2)cc1S(=O)(=O)N1CCCCC1,n,n,n,n,x,n,x,x
O=C(O)CC(NC(=O)c1ccncc1)c1ccccc1 (centres undefined),n,n,n,n,n,n,x,x
CC1=CC(=NOC(=O)/C=C/c2ccccc2)C=C(C)C1=O,82.3,n,n,n,n,n,n,n
CCC(=O)OCCNc1cc(SCCC(=O)OC)c2nonc2c1[N+](=O)[O-],84,n,n,n,n,n,59,78
Cc1cc(=O)[nH]c(N/N=C/c2c(C)oc3ccccc23)n1,76.9,n,n,n,n,n,84.9,n
CCOC(=O)N/N=C(/C)c1ccc([N+](=O)[O-])o1,93.1,n,n,n,n,n,n,77.3
COc1ccc(OC)c(NC(=O)CSCc2cnn(-c3ccccc3)c2-n2cccc2)c1,78.0,n,n,n,n,n,76.9,n
O=C(N/N=C/c1ccc(O)cc1)c1cc[n+](Cc2ccccc2)cc1,90,n,n,n,n,n,n,45
CCC(=O)OCCNc1cc(Sc2nccn2C)c2nonc2c1[N+](=O)[O-],122,n,n,n,n,n,63,90
N#C/C(=N\Nc1ccc([N+](=O)[O-])cc1)C(N)=S,89.8,n,n,n,n,n,64.2,50.9
Cc1c(C)n(C)c2ccc(C(=O)Nc3cccc4ccccc34)cc12,85,n,n,n,n,n,77,n
Cc1c(Cl)c([N+](=O)[O-])nn1CCCC(=O)Nc1ccc(Cl)cc1Cl,n,n,n,n,n,n,x,x
Cc1cc(Br)ccc1Nc1nc(N)nc(N)c1N=O,x,n,x,x,x,n,x,x

# Screens (PubChem BioAssay)
